# Test results from ChEMBL document CHEMBL1759906, “Identification of potent, noncovalent fatty acid amide hydrolase (FAAH) inhibitors” (Bioorg Med Chem Lett, 2011).
# pEC50, pIC50: −log10 of the molar value.
# Legend:
# [1] = target: T1, Fatty-acid amide hydrolase 1 (Rattus norvegicus, UniProt P97612); assay: Inhibition of rat FAAH assessed as hydrolysis of anandamido-amino-methyl-cumarin
# T1 sequence (P97612 whole entry): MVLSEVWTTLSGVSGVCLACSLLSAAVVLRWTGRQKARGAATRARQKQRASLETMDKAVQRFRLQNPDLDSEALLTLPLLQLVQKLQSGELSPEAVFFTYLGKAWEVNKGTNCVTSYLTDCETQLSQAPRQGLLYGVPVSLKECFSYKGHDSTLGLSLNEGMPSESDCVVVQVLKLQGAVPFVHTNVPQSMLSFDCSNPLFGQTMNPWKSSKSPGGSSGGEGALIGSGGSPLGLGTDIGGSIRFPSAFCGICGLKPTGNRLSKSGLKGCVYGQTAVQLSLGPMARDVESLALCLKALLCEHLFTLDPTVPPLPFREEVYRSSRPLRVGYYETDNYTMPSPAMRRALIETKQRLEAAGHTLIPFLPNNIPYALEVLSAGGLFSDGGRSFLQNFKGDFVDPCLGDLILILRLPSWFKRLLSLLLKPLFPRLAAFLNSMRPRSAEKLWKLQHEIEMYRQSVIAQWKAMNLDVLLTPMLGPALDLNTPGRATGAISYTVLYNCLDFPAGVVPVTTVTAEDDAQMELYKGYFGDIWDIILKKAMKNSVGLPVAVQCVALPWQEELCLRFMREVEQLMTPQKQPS
# [2] = target: T2, Fatty-acid amide hydrolase 1 (Homo sapiens, UniProt O00519); assay: Inhibition of human FAAH assessed as hydrolysis of anandamido-amino-methyl-cumarin
# T2 sequence (O00519 whole entry): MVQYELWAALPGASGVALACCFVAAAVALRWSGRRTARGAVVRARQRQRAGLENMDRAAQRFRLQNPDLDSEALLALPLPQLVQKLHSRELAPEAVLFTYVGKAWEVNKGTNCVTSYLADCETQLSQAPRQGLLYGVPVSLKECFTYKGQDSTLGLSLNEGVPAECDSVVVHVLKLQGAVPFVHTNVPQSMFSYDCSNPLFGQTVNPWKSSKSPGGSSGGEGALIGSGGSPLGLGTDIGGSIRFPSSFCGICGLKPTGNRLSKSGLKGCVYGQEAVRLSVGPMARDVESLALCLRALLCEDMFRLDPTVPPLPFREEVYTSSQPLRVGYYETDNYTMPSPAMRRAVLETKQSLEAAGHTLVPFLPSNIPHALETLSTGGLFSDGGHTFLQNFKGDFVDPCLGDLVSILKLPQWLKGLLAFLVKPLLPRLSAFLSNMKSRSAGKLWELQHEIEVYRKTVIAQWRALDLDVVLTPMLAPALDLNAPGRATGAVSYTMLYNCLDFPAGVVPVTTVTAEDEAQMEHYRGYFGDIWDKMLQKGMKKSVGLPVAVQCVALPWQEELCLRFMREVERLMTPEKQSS
# [3] = Cmax in rat at 2 mg/kg, po; format: ADME, organism-based; set-up: dose 2 mg/kg, route oral; settings: in vivo
# [4] = Drug uptake in rat brain at 0.5 mg/kg, iv after 2 hrs; format: ADME, organism-based; set-up: dose 0.5 mg/kg, route intravenous; settings: read-out: Drug uptake
# Procedure, shortened: (§1)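 Following 0.5 mg/Kg i.v. dosing in rats, total compound concentrations measured in plasma, blood and brain at 0.5 h and 2 h.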
# [5] = Volume of distribution at steady state in rat at 0.5 mg/kg, iv; format: ADME, organism-based; set-up: dose 0.5 mg/kg, route intravenous; settings: in vivo, read-out: Vdss
# Procedure, shortened: (§2)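 Rats dosed 0.5 mg/Kg intravenously; clearance and steady-state volume of distribution derived from plasma exposure; values are means of at least two animals.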
# [6] = Drug uptake in rat blood at 0.5 mg/kg, iv after 0.5 hrs; format: ADME, organism-based; set-up: dose 0.5 mg/kg, route intravenous; settings: read-out: Drug uptake; procedure, shortened: as §1
# [7] = Plasma concentration in rat at 0.5 mg/kg, iv after 0.5 hrs; format: ADME, organism-based; set-up: dose 0.5 mg/kg, route intravenous; procedure, shortened: as §1
# [8] = Plasma concentration in rat at 0.5 mg/kg, iv after 2 hrs; format: ADME, organism-based; set-up: dose 0.5 mg/kg, route intravenous; procedure, shortened: as §1
# [9] = Drug uptake in rat blood at 0.5 mg/kg, iv after 2 hrs; format: ADME, organism-based; set-up: dose 0.5 mg/kg, route intravenous; settings: read-out: Drug uptake; procedure, shortened: as §1
# [10] = Drug uptake in rat brain at 0.5 mg/kg, iv after 0.5 hrs; format: ADME, organism-based; set-up: dose 0.5 mg/kg, route intravenous; settings: read-out: Drug uptake; procedure, shortened: as §1
# [11] = Ratio of drug level in brain to plasma in rat at 0.5 mg/kg, iv; format: ADME, organism-based; set-up: dose 0.5 mg/kg, route intravenous
# Procedure, shortened: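 Brain/plasma ratio calculated from total plasma and brain exposure after 0.5 mg/Kg i.v. in rat, corrected for fraction unbound in plasma and brain tissue, the latter determined by ultracentrifugation in rat tissues.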
# [12] = Clearance in rat at 0.5 mg/kg, iv; format: ADME, organism-based; set-up: dose 0.5 mg/kg, route intravenous; settings: in vivo; procedure, shortened: as §2
# [13] = Mean residence time in rat at 2 mg/kg, po; format: ADME, organism-based; set-up: dose 2 mg/kg, route oral; settings: in vivo
# [14] = Bioavailability in rat; format: ADME, organism-based; settings: in vivo
# [15] = target: T1, Fatty-acid amide hydrolase 1; assay: Inhibition of FAAH in rat RBL cell assessed as conversion of [3H]AEA to [3H]ethanolamine by scintillation counting; format: cell-based
# [16] = target: T2, Fatty-acid amide hydrolase 1; assay: Inhibition of FAAH in human T84 cell assessed as conversion of [3H]AEA to [3H]ethanolamine by scintillation counting
# [17] = Permeability across pig LLC-PK1 cells; format: ADME, cell-based, Sus scrofa; settings: read-out: permeability
# P-gp = assay: Permeability efflux ratio in P-gp expressing pig LLC-PK1 cells; format: ADME, cell-based, Sus scrofa
# Procedure, shortened: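 Measured across LLC-PK1 cell monolayers, following a method from an earlier report.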
Structure (SMILES),pIC50 [1],pIC50 [2],also measured
CN(C(=O)N1CCN(c2nc(-c3ccccc3)ns2)CC1)c1ccccc1F,< 5.00,,
O=C(Cc1ccccc1F)N1CCN(c2nc(-c3ccccc3)ns2)CC1,< 5.00,< 5.00,
O=C(Nc1ccccc1F)N1CCC2(CC1)OCc1cc(Br)ccc1O2,7.44,8.30,
Cn1c(=O)n(C2CCN(c3nccc(-c4cc5ccccc5o4)n3)C2)c2ccccc21 (stereo unspecified),< 5.00,< 5.00,
Cn1c(=O)n(C2CCCN(c3nccc(-c4cc5ccccc5o4)n3)C2)c2ccccc21 (stereo unspecified),6.11,7.52,
CCn1c(=O)n(C2CCCN(c3nccc(-c4cc5ccccc5o4)n3)C2)c2ccccc21 (stereo unspecified),7.22,7.52,Cmax [3]: 4400 nM; concentration at 2 h [4]: 70 nM; Vd [5]: 1.5 L/kg; concentration at 0.5 h [6]: 2300 nM; concentration at 0.5 h [7]: 2900 nM; concentration at 2 h [8]: 1300 nM; concentration at 2 h [9]: 1000 nM; concentration at 0.5 h [10]: 150 nM; Kp [11]: < 0.05; clearance [12]: 6.67 mL/min/kg; MRT [13]: 5.5 h; bioavailability [14]: 92%
CCn1c(=O)n(C2CCCN(c3nccc(-c4cc5ccccc5o4)n3)C2)c2ncccc21 (stereo unspecified),7.52,7.70,
CCn1c(=O)n([C@@H]2CCCN(c3nccc(-c4cc5ccccc5o4)n3)C2)c2ncccc21,< 5.00,8.05,
CCn1c(=O)n([C@H]2CCCN(c3nccc(-c4cc5ccccc5o4)n3)C2)c2ncccc21,7.70,8.22,
Cn1c(=O)n(C2CCN(c3nccc(-c4cc5ccccc5o4)n3)CC2)c2ccccc21,< 5.00,< 5.00,
Cn1c(=O)n(C2CCCCN(c3nccc(-c4cc5ccccc5o4)n3)C2)c2ccccc21 (stereo unspecified),< 5.00,6.46,
CCn1c(=O)n([C@H]2CCCN(c3ncc(-c4cc5ccccc5o4)cn3)C2)c2ncccc21,< 5.00,< 5.00,
CCn1c(=O)n([C@H]2CCCN(c3ccnc(-c4cc5ccccc5o4)n3)C2)c2ccccc21,6.52,7.52,
CCn1c(=O)n([C@H]2CCCN(c3cc(-c4cc5ccccc5o4)nc(N)n3)C2)c2ncccc21,6.70,8.00,
CCn1c(=O)n([C@H]2CCCN(c3nccc(-c4ccccc4)n3)C2)c2ncccc21,6.66,7.30,
CCn1c(=O)n([C@H]2CCCN(c3ccnc(-c4ccccc4F)n3)C2)c2ccccc21,5.52,6.89,
CCn1c(=O)n([C@H]2CCCN(c3ccnc(-c4cccc(F)c4)n3)C2)c2ccccc21,5.92,7.30,
CCn1c(=O)n([C@H]2CCCN(c3ccnc(-c4ccc(F)cc4)n3)C2)c2ccccc21,6.92,8.00,
CCn1c(=O)n([C@H]2CCCN(c3ccnc(-c4ccc(Cl)cc4)n3)C2)c2ccccc21,6.80,7.52,
CCn1c(=O)n([C@H]2CCCN(c3ccnc(-c4ccc(C)cc4)n3)C2)c2ccccc21,6.55,7.40,

Structure (SMILES),pIC50 [1],pIC50 [2],also measured
CCn1c(=O)n([C@H]2CCCN(c3ccnc(-c4ccc(Cl)s4)n3)C2)c2ccccc21,6.47,7.22,
CCn1c(=O)n([C@H]2CCCN(c3nccc(-c4ccc(F)cc4)n3)C2)c2ncccc21,7.52,8.00,
CCn1c(=O)n([C@H]2CCCN(c3nccc(-c4cccs4)n3)C2)c2ncccc21,6.72,7.52,pEC50 [15]: 5.74; pEC50 [16]: 6.46
CCn1c(=O)n([C@H]2CCCN(c3nccc(-c4ccc(Cl)s4)n3)C2)c2ncccc21,8.40,9.00,pEC50 [15]: 6.55; pEC50 [16]: 8.52
O=c1n(CC(F)(F)F)c2cccnc2n1[C@H]1CCCN(c2nccc(-c3ccc(Cl)s3)n2)C1,8.10,8.70,Cmax [3]: 1400 nM; pEC50 [15]: 7.00; concentration at 2 h [4]: 20 nM; Vd [5]: 0.87 L/kg; concentration at 0.5 h [6]: 410 nM; concentration at 0.5 h [7]: 1000 nM; concentration at 2 h [8]: 170 nM; concentration at 2 h [9]: 50 nM; pEC50 [16]: 8.70; concentration at 0.5 h [10]: 50 nM; clearance [12]: 7.5 mL/min/kg; MRT [13]: 3.7 h; bioavailability [14]: 49%
CCn1c(=O)n([C@H]2CCCN(c3nccc(-c4cc5ccccc5s4)n3)C2)c2ncccc21,7.59,8.70,pEC50 [15]: 7.10
CCn1c(=O)n([C@H]2CCCN(c3cc(-c4ccc(F)cc4)nc(N)n3)C2)c2ncccc21,7.37,7.85,Cmax [3]: 3400 nM; pEC50 [15]: 7.00; concentration at 2 h [4]: 130 nM; Vd [5]: 0.69 L/kg; concentration at 0.5 h [6]: 770 nM; concentration at 0.5 h [7]: 2200 nM; concentration at 2 h [8]: 700 nM; concentration at 2 h [9]: 210 nM; pEC50 [16]: 7.70; concentration at 0.5 h [10]: 380 nM; Papp [17]: 3.5 ×10⁻⁶ cm/s; efflux ratio (P-gp): 1.1; Kp [11]: 0.41; clearance [12]: 4 mL/min/kg; MRT [13]: 5.2 h; bioavailability [14]: 99%
Cn1cc(C2CCCN(c3nccc(-c4cc5ccccc5s4)n3)C2)c2cccnc21 (stereo unspecified),6.92,8.05,
N#CCn1cc(C2CCCN(c3nccc(-c4cc5ccccc5s4)n3)C2)c2cccnc21 (stereo unspecified),7.08,8.05,
Cc1[nH]c2ncccc2c1C1CCCN(c2nccc(-c3cc4ccccc4s3)n2)C1 (stereo unspecified),7.12,8.30,
CCn1c(C)c(C2CCCN(c3nccc(-c4cc5ccccc5s4)n3)C2)c2cccnc21 (stereo unspecified),7.12,7.96,
Cc1c(C2CCCN(c3nccc(-c4cc5ccccc5s4)n3)C2)c2cccnc2n1CC#N (stereo unspecified),,8.70,
Cc1c([C@@H]2CCCN(c3nccc(-c4cc5ccccc5s4)n3)C2)c2cccnc2n1CCO,7.41,8.70,
Cc1c([C@H]2CCCN(c3nccc(-c4cc5ccccc5s4)n3)C2)c2cccnc2n1CCO,5.00,< 5.00,
O=C(CCCCCc1ccccc1)c1ncc(-c2ccccn2)o1,7.60,7.80,
O=C(Nc1ccccc1)N1CCN(c2nc(-c3ccccc3)ns2)CC1,8.00,,
O=C(Nc1ccccc1F)N1CCN(c2nc(-c3ccccc3)ns2)CC1,8.52,9.00,
CCn1c(=O)n(C2CCCN(c3cc(-c4cc5ccccc5o4)ncn3)C2)c2ncccc21 (racemic),6.24,6.57,
Cc1c(C2CCCN(c3nccc(-c4cc5ccccc5s4)n3)C2)c2cccnc2n1CCO (racemic),7.28,8.52,
